Measured values reported in ChEMBL document CHEMBL2177092, “Phosphoramidate ProTides of the anticancer agent FUDR successfully deliver the preformed bioactive monophosphate in cells and confer advantage over the parent nucleoside” (J Med Chem, 2011).

Key:
[1] = system: HeLa; experiment: Cytostatic activity against human HeLa cells […] by cell counting; format: functional, cell-based
[2] = system: L1210; experiment: Cytostatic activity against thymidine-kinase deficient mouse L1210 cells after 48 hrs by cell counting; format: functional, cell-based; settings: L1210, 48 h
Outline: (§1)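 Suspension leukemia cells in DMEM with 10% FBS, 10 mM Hepes and 1 mM sodium pyruvate at 37 °C under 5% CO2. Seeded at 60 000 cells/well with graded compound levels. Grown 48 h (L1210) or 72 h (CEM), then counted by Coulter counter. Mean ± SD of two to four independent experiments.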

[3] = system: HeLa; experiment: Cytostatic activity against thymidine-kinase deficient human HeLa cells […]; format: functional, cell-based
[4] = system: CCRF-CEM; experiment: Cytostatic activity against thymidine-kinase deficient human CEM cells after 72 hrs by cell counting; format: functional, cell-based; outline: as §1
[5] = Cytostatic activity against mouse L1210/0 cells after 48 hrs by cell counting; format: functional, cell-based; settings: L1210/0, 48 h; outline: as §1
[6] = system: L1210; experiment: Ratio of IC50 for Mycoplasma hyorhinis-infected mouse L1210 cells to IC50 for mouse L1210/0 cells after 48 hrs by cell counting; format: functional
Outline: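 Murine L1210/0 cells were compared with L1210/TK cells, selected for resistance to 5-bromo-2'-dUrd, and with L1210.Hyor cells, chronically infected with Mycoplasma hyorhinis. Cells were grown in DMEM with 10% FBS, 10 mM Hepes and 1 mM pyruvate at 37 °C and 5% CO2, then seeded at 60 000 cells/well with compound. They were Coulter-counted after 48 h. […] Mean of 2–4 experiments.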

[7] = system: L1210; experiment: Cytostatic activity against Mycoplasma hyorhinis-infected mouse L1210 cells after 48 hrs by cell counting; format: functional, cell-based; settings: L1210, 48 h; outline: as §1
[8] = system: CCRF-CEM; experiment: Cytostatic activity against human CEM/0 cells after 72 hrs by cell counting; format: functional, cell-based
Outline: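 Suspension leukemia cells in DMEM with 10% FBS, 10 mM Hepes and 1 mM sodium pyruvate at 37 °C under 5% CO2. Seeded at 60 000 cells/well with graded compound levels. Grown 48 h (L1210) or 72 h (CEM), then counted by Coulter counter. […] Mean ± SD of two to four independent experiments.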

CSCC[C@H](NP(=O)(OC[C@H]1O[C@@H](n2cc(F)c(=O)[nH]c2=O)C[C@@H]1O)Oc1ccccc1)C(=O)OCc1ccccc1 (mixture of isomers)
IC50 [1]: 150 nM | IC50 [2]: 4100 nM | IC50 [3]: 11000 nM | IC50 [4]: 25000 nM | IC50 [5]: 58 nM | Ratio IC50 [6]: 13 | IC50 [7]: 760 nM | IC50 [8]: 280 nM

C[C@H](NP(=O)(OC[C@H]1O[C@@H](n2cc(F)c(=O)[nH]c2=O)C[C@@H]1O)Oc1cccc2ccccc12)C(=O)OC1Cc2ccccc2C1 (mixture of isomers)
IC50 [1]: 100 nM | IC50 [2]: 40000 nM | IC50 [3]: 7100 nM | IC50 [4]: 1000 nM | IC50 [5]: 39 nM | Ratio IC50 [6]: 1.08 | IC50 [7]: 42 nM | IC50 [8]: 79 nM

C[C@H](NP(=O)(OC[C@H]1O[C@@H](n2cc(F)c(=O)[nH]c2=O)C[C@@H]1O)Oc1cccc2ccccc12)C(=O)OC1CCCCC1 (mixture of isomers)
IC50 [1]: 90 nM | IC50 [2]: 150 nM | IC50 [4]: 1000 nM | IC50 [5]: 36 nM | Ratio IC50 [6]: 1.4 | IC50 [7]: 49 nM | IC50 [8]: 57 nM

CC(C)C[C@H](NP(=O)(OC[C@H]1O[C@@H](n2cc(F)c(=O)[nH]c2=O)C[C@@H]1O)Oc1cccc2ccccc12)C(=O)OCc1ccccc1 (mixture of isomers)
IC50 [1]: 80 nM | IC50 [2]: 1500 nM | IC50 [3]: 9400 nM | IC50 [4]: 30000 nM | IC50 [5]: 29 nM | Ratio IC50 [6]: 1.7 | IC50 [7]: 48 nM | IC50 [8]: 130 nM

C[C@H](NP(=O)(OC[C@H]1O[C@@H](n2cc(F)c(=O)[nH]c2=O)C[C@@H]1O)Oc1cccc2ccccc12)C(=O)OCC1CC1 (mixture of isomers)
IC50 [1]: 68 nM | IC50 [2]: 120 nM | IC50 [3]: 1400 nM | IC50 [4]: 1100 nM | IC50 [5]: 14 nM | Ratio IC50 [6]: 2.2 | IC50 [7]: 31 nM | IC50 [8]: 59 nM

O=C(OCc1ccccc1)[C@H](Cc1ccccc1)NP(=O)(OC[C@H]1O[C@@H](n2cc(F)c(=O)[nH]c2=O)C[C@@H]1O)Oc1ccccc1 (mixture of isomers)
IC50 [1]: 14 nM | IC50 [2]: 39000 nM | IC50 [3]: 12000 nM | IC50 [4]: 11000 nM | IC50 [5]: 16 nM | Ratio IC50 [6]: 35 | IC50 [7]: 560 nM | IC50 [8]: 250 nM

CSCC[C@H](NP(=O)(OC[C@H]1O[C@@H](n2cc(F)c(=O)[nH]c2=O)C[C@@H]1O)Oc1cccc2ccccc12)C(=O)OCc1ccccc1 (mixture of isomers)
IC50 [1]: 87 nM | IC50 [2]: 1900 nM | IC50 [3]: 8300 nM | IC50 [4]: 11000 nM | IC50 [5]: 54 nM | Ratio IC50 [6]: 3.7 | IC50 [7]: 200 nM | IC50 [8]: 190 nM

CCCCCCOC(=O)[C@H](C)NP(=O)(OC[C@H]1O[C@@H](n2cc(F)c(=O)[nH]c2=O)C[C@@H]1O)Oc1cccc2ccccc12 (mixture of isomers)
IC50 [1]: 39 nM | IC50 [2]: 76 nM | IC50 [3]: 1800 nM | IC50 [4]: 650 nM | IC50 [5]: 3.2 nM | Ratio IC50 [6]: 0.69 | IC50 [7]: 2.2 nM | IC50 [8]: 80 nM

CCCCCOC(=O)[C@H](CC(C)C)NP(=O)(OC[C@H]1O[C@@H](n2cc(F)c(=O)[nH]c2=O)C[C@@H]1O)Oc1cccc2ccccc12 (mixture of isomers)
IC50 [1]: 39 nM | IC50 [2]: 1200 nM | IC50 [3]: 7500 nM | IC50 [4]: 15000 nM | IC50 [5]: 31 nM | Ratio IC50 [6]: 1.13 | IC50 [7]: 35 nM | IC50 [8]: 71 nM

CC[C@H](C)[C@H](NP(=O)(OC[C@H]1O[C@@H](n2cc(F)c(=O)[nH]c2=O)C[C@@H]1O)Oc1ccccc1)C(=O)OCc1ccccc1 (mixture of isomers)
IC50 [1]: 710 nM | IC50 [2]: 1100 nM | IC50 [3]: 25000 nM | IC50 [4]: 30000 nM | IC50 [5]: 980 nM | Ratio IC50 [6]: 2.2 | IC50 [7]: 2200 nM | IC50 [8]: 1000 nM

O=C(OCc1ccccc1)[C@H](Cc1ccccc1)NP(=O)(OC[C@H]1O[C@@H](n2cc(F)c(=O)[nH]c2=O)C[C@@H]1O)Oc1cccc2ccccc12 (mixture of isomers)
IC50 [1]: 160 nM | IC50 [2]: 5600 nM | IC50 [3]: 6800 nM | IC50 [4]: 7200 nM | IC50 [5]: 21 nM | Ratio IC50 [6]: 11 | IC50 [7]: 230 nM | IC50 [8]: 100 nM

CCCOC(=O)[C@H](C)NP(=O)(OC[C@H]1O[C@@H](n2cc(F)c(=O)[nH]c2=O)C[C@@H]1O)Oc1cccc2ccccc12 (mixture of isomers)
IC50 [1]: 110 nM | IC50 [2]: 160 nM | IC50 [3]: 2500 nM | IC50 [4]: 1100 nM | IC50 [5]: 30 nM | Ratio IC50 [6]: 1.2 | IC50 [7]: 36 nM | IC50 [8]: 140 nM

CCCCCOC(=O)C(C)(C)NP(=O)(OC[C@H]1O[C@@H](n2cc(F)c(=O)[nH]c2=O)C[C@@H]1O)Oc1cccc2ccccc12 (mixture of isomers)
IC50 [1]: 120 nM | IC50 [2]: 300 nM | IC50 [3]: 2300 nM | IC50 [4]: 5400 nM | IC50 [5]: 45 nM | Ratio IC50 [6]: 0.42 | IC50 [7]: 19 nM | IC50 [8]: 140 nM

O=C(OCc1ccccc1)[C@@H]1CCCN1P(=O)(OC[C@H]1O[C@@H](n2cc(F)c(=O)[nH]c2=O)C[C@@H]1O)Oc1cccc2ccccc12 (mixture of isomers)
IC50 [1]: 1200 nM | IC50 [2]: 25000 nM | IC50 [3]: 26000 nM | IC50 [4]: 32000 nM | IC50 [5]: 260 nM | Ratio IC50 [6]: 2.5 | IC50 [7]: 650 nM | IC50 [8]: 890 nM

CCCCCOC(=O)[C@H](Cc1ccccc1)NP(=O)(OC[C@H]1O[C@@H](n2cc(F)c(=O)[nH]c2=O)C[C@@H]1O)Oc1cccc2ccccc12 (mixture of isomers)
IC50 [1]: 40 nM | IC50 [2]: 2900 nM | IC50 [3]: 6600 nM | IC50 [4]: 8300 nM | IC50 [5]: 30 nM | Ratio IC50 [6]: 4.67 | IC50 [7]: 140 nM | IC50 [8]: 100 nM

CC(C)C[C@H](NP(=O)(OC[C@H]1O[C@@H](n2cc(F)c(=O)[nH]c2=O)C[C@@H]1O)Oc1ccccc1)C(=O)OCc1ccccc1 (mixture of isomers)
IC50 [1]: 67 nM | IC50 [2]: 2000 nM | IC50 [3]: 5600 nM | IC50 [4]: 16000 nM | IC50 [5]: 54 nM | Ratio IC50 [6]: 3.2 | IC50 [7]: 170 nM | IC50 [8]: 240 nM

C[C@H](NP(=O)(OC[C@H]1O[C@@H](n2cc(F)c(=O)[nH]c2=O)C[C@@H]1O)Oc1cccc2ccccc12)C(=O)OCC(C)(C)C (mixture of isomers)
IC50 [1]: 700 nM | IC50 [2]: 1200 nM | IC50 [3]: 32000 nM | IC50 [4]: 6700 nM | IC50 [5]: 93 nM | Ratio IC50 [6]: 1.9 | IC50 [7]: 180 nM | IC50 [8]: 490 nM

CC(C)[C@H](NP(=O)(OC[C@H]1O[C@@H](n2cc(F)c(=O)[nH]c2=O)C[C@@H]1O)Oc1cccc2ccccc12)C(=O)OC1CCCCC1 (mixture of isomers)
IC50 [1]: 670 nM | IC50 [2]: 35000 nM | IC50 [3]: 27000 nM | IC50 [4]: 46000 nM | IC50 [5]: 1200 nM | Ratio IC50 [6]: 1.08 | IC50 [7]: 1290 nM | IC50 [8]: 800 nM

C[C@H](NP(=O)(OC[C@H]1O[C@@H](n2cc(F)c(=O)[nH]c2=O)C[C@@H]1O)Oc1cccc2ccccc12)C(=O)OC1CCOCC1 (mixture of isomers)
IC50 [1]: 130 nM | IC50 [2]: 27000 nM | IC50 [3]: 15000 nM | IC50 [4]: 43000 nM | IC50 [5]: 41 nM | Ratio IC50 [6]: 11.7 | IC50 [7]: 480 nM | IC50 [8]: 110 nM
